An excerpt weighted towards active compounds, which were near 2.6% of everything screened.
NR1D1 modulator: Rev-erb alpha (human) modulation; P20393; Rev-erbα–FITC-DNA binding, fluorescence polarization, 90 min; activity, % at 10 µM; hit rate 0.79% among 370,000; AID 1259318;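 active means activity above about 14%, limit read from the data; passing the limit was not always enough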
PG9 binder: small molecules binding HIV-1 gp120 antibody PG9 | TR-FRET gp120-PG9 antibody binding | inhibition, % at 6.7 µM | hit rate 0.43% among 360,000 | AID 624416; in the data active means inhibition above about 8.5%
NR2E3 ag-1: NR2E3 (human) agonism. GST-NR2E3/biotin-RetCOR TR-FRET, 1536-well. AID 2300. inhibition of corepressor binding, % at 4.78 µM. hit rate 0.12% among 320,000;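 active means percent inhibition above the cutoff of mean plus 3 SD of all tested compounds, set per screening campaign, cut at about 20% in these data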
Target sequence (Q9Y5X4 whole entry, looked up): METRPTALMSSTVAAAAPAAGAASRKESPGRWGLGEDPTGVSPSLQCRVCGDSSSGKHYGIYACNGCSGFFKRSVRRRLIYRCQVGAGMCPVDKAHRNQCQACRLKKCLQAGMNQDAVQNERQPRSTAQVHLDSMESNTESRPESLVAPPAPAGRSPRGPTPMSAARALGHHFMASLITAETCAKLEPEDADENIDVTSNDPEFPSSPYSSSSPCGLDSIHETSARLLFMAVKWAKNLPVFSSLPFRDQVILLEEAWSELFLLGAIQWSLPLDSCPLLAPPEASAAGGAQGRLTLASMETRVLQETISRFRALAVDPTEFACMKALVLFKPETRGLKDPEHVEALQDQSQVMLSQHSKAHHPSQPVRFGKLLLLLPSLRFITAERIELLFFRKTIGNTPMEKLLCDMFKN
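Format: 1536-well format; test system: GST-NR2E3 and biotin-RetCOR proteins; read-out basis: percent inhibition of TR-FRET ratio; timing: 5 h incubation at 4 °C; detection: time-resolved FRET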
rCAG RNA binder: r(CAG) repeat RNA binding; TO-PRO-1 dye displacement fluorescence; inhibition, % at 3 µM; hit rate 1.3% among 370,000;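 active means inhibition above the plate cutoff, the mean of all test compounds on that plate plus 3 SD, cut at about 35% in these data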;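 further: higher means more dye released from RNA so lower well fluorescence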
NR2E3 ag-2: activates human NR2E3 receptor | AID 602229 | inhibition of corepressor binding, % at 3.98 µM | hit rate 0.35% among 360,000 | Q9Y5X4 | CHO-S Gal4-NCOR/VP16-NR2E3 two-hybrid, luciferase;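 active means inhibition above the mean of all tested compounds plus 3 SD, cut at about 70% in these data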;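 further: higher means lower luciferase signal from less NR2E3 corepressor binding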
NR1D1 mod conf: Rev-erb alpha (human) modulation, hit confirmation; activation, % at 25 µM; shares compounds with NR1D1 modulator; AID 1259319; Rev-erb alpha FITC-DNA binding, fluorescence polarization, 90 min; hit rate 61% among 3,000;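 active means activation at or above a set limit, or at least 3 SD above the negative control mean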
RORg counter: counter-screen for Rev-erb alpha modulators: RORgamma DNA binding. IC50, µM. purified RORgamma protein-FITC-DNA binding, fluorescence polarization. hit rate 8% among 910. shares compounds with NR1D1 modulator;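 active means Compounds whose fitted half-maximal concentration for disrupting protein-DNA binding is below 10 micromolar; the record names Rev-erb in its text, so the target is in doubt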
Hits are given with their value; . = inactive; / = not tested or not shown.

SMILES	NR1D1 modulator	PG9 binder	NR2E3 ag-1	rCAG RNA binder	NR2E3 ag-2	NR1D1 mod conf	others
CCCC(=O)N/C(N)=N/c1nc(C)c2ccccc2n1	.	.	.	.	.	/
Cc1cc2nc(SCC(=O)Nc3nonc3C)c3c(c2cc1C)CCCC3	103	.	.	.	.	81
NC(N)=NCCN1CCCCCCC1	.	/	/	/	/	/
CCCOc1cc(C)c(S(=O)(=O)NCc2cccs2)cc1C	.	.	/	.	.	/
Cc1ccc2nc(SCC(=O)N3c4ccccc4CC3C)c(C)cc2c1 (stereo not given)	27.5	.	.	.	.	.
COc1ccc(-c2cn(-c3ccc(C)cc3C)c(=S)[nH]2)cc1OC	23	.	.	.	.	.
CC(=O)c1cc2c(cc1N/C(=N/S(=O)(=O)c1ccc(Br)cc1)c1ccccc1)OCO2	96.8	.	.	.	.	.
O=C(OCc1cc2ccccc2[nH]c1=O)c1ccc([N+](=O)[O-])cc1	.	.	.	.	.	/
O=C1CC(c2ccccc2)Cc2nc(N3CCc4ccccc43)ncc21 (stereo not given)	29.6	.	.	.	.	23.4
O=C(/C=C(\Nc1cccc(Cl)c1)c1ccccc1)c1ccccc1	.	.	/	.	/	/
COc1ccc(-n2nnnc2SCC(=O)c2ccc3c(c2)OCCO3)cc1	63	.	.	.	.	64
N#C/C(=C/C1=C(N2CCOCC2)C(=C/c2ccccc2)/CC1)C(=O)Nc1ccccc1F	19	.	/	.	.	18
Cn1nnnc1-c1cc(Br)ccc1NC(=O)c1ccccc1	72.4	.	.	.	.	46.1	RORg counter=.
CN(C)c1ccc(N=Nc2ccccc2C(=O)OCC(=O)N2CCCCCC2)cc1	27	.	.	.	.	35	RORg counter=.
CCOC(=O)c1c(NC(=O)c2cccs2)sc2c1CCC2	.	.	.	.	.	/
COc1ccc(C(=O)Nc2ccc3ccccc3c2)cc1	.	.	.	.	.	/
CCCCCCCc1nc2c(=O)n(C)c3ccccc3c2o1	.	.	.	.	.	/
COc1ccc(/C=C/C(=O)NC(=S)N2CCN(c3ccccc3OC)CC2)cc1	48.1	.	.	.	.	39.5	RORg counter=.
COc1ccc(-c2nnc3ccc(SCC(=O)Nc4nc5ccccc5s4)nn23)cc1OC	46	.	.	.	.	.
COC(=O)COc1ccc2cc(-c3ccccc3)c(=O)oc2c1	.	.	.	.	.	/
Cc1nnc2c(NCCC(C)C)nc3ccccc3n12	23.0	.	/	.	.	.
CCOc1cc(/C=C2/C(=N)N3N=C(C)SC3=NC2=O)ccc1OS(=O)(=O)c1ccc(C)cc1	.	.	.	.	.	/
Cc1cccc(C(=O)Nc2ccc(N3CCN(c4ccc(C(F)(F)F)cn4)CC3)nc2)c1	65	.	.	.	.	.
CCOC(=O)N(C)[C@H]1C[C@H]2c3[nH]c4c(-c5ccc6c(c5)OCO6)cccc4c3CCN2C(=O)[C@H]1[C@H](C)O	.	/	/	.	/	/
COc1ccc(NC(=O)/C(C#N)=C\c2cc(C)n(-c3ccc(Oc4ccc([N+](=O)[O-])cn4)cc3)c2C)cc1	.	.	.	.	.	/
SMILES	NR1D1 modulator	PG9 binder	NR2E3 ag-1	rCAG RNA binder	NR2E3 ag-2	NR1D1 mod conf	others
COc1ccc(-n2nc(C(=O)NCC(=O)Nc3ccccn3)c3ccccc3c2=O)cc1Cl	66	.	/	.	.	45	RORg counter=.
O=C(/C=C\Nc1ccc2c(c1)OCO2)c1ccccn1	28	.	.	.	.	.
O=S1(=O)CC(N2CCC(c3ccccc3)CC2)CN1Cc1cn(Cc2ccc(C(F)(F)F)cc2)nn1 (stereo not given)	.	.	/	.	/	/
COc1ccc2cc(/C=N/NC(=O)c3c(Cl)cnn3C)c(Cl)nc2c1	23.8	.	.	.	.	.
COCc1[nH]nc2c1C(c1ccc(F)cc1)N(c1ccc(OC)cc1)C2=O (stereo not given)	.	.	/	.	/	/
CCOC(=O)c1c(NC(=O)CSc2nc3ccccc3c(=O)n2-c2ccc(F)cc2)sc(C(C)=O)c1C	114	.	.	.	.	30
N#Cc1c(-c2ccccc2)cc(C2CC2)nc1SCC(=O)O	.	.	.	.	.	/
NC(=O)COc1ccccc1/C=C1/SC(=O)N(CC(=O)N2CCc3ccccc3C2)C1=O	.	.	.	.	.	/
COc1ccc2c(c1)c(=O)oc1cc(OCC(=O)NC3CC3)ccc12	24	.	.	.	.	34	RORg counter=.
CC1(C(=O)NS(=O)(=O)c2ccc(C#N)cc2)CCN1C(=O)Cc1cccc2ccccc12 (stereo not given)	.	.	/	.	.	/
CCOC(=O)c1c(NC(=O)COC(=O)c2ccc(O)cc2)sc(C(=O)NC)c1C	38	.	.	.	.	29
CCN(CC)c1ccc2cc(-c3nnc(-c4ccncc4)o3)c(=O)oc2c1	59	.	/	.	.	30
CCCN(CCC)S(=O)(=O)c1ccc(C(=O)OCCN2C(=O)c3cccc4c(N5CCOCC5)ccc(c34)C2=O)cc1	/	/	.	/	.	/
Cc1ccc2nc(-c3cccnc3SCC(=O)N3c4ccccc4CC3C)[nH]c2c1 (stereo not given)	32.7	.	.	.	.	19.6
O=C(CSc1nc2ccccc2c(=O)n1-c1ccc(F)c(Cl)c1)Nc1cccc(S(=O)(=O)N2CCOCC2)c1	38	.	.	.	.	19
O=[N+]([O-])c1cccc(I)c1	.	.	/	.	/	/
CC(=O)c1sc2c(c1OC(=O)c1ccc(Cl)cc1Cl)c(=O)n(-c1ccccc1)c(=S)n2-c1ccccc1	.	.	.	.	.	/
CC(C)(C)NC(=O)C1c2ccccc2OCC(=O)N1CCc1ccccc1 (stereo not given)	.	.	/	.	.	/
CCN(CC)c1ccc(C=C2SC(=S)NC2=O)cc1	38.8	.	/	.	.	29.6	RORg counter=.
CCc1c(-c2cccc(OC)c2)ncn1CCc1ccccc1OC	.	.	/	.	/	/
CCOc1ncccc1C(=O)Nc1cc(S(=O)(=O)N2CCOCC2)ccc1OCC(F)(F)F	31	.	/	.	.	15
Cc1ccc(CN2C(=O)C3CCCN3c3ccc(C#N)cc32)cc1 (stereo not given)	/	/	.	/	/	/
CCOC(=O)C1=CN(CC)CCC1=O	25	.	/	.	.	.
COc1ccccc1NC(=O)c1sc2nc(Cc3ccccc3)cc(C(F)(F)F)c2c1N	45	/	.	/	.	63	RORg counter=.
Cc1nn(-c2ccccc2)c(C)c1NC(=O)COC(=O)c1cc(Br)ccc1O	31	.	.	.	.	.
O=C(c1ccc2c(c1)CCC2)N1CCN(Cc2c(F)cccc2Cl)CC1	.	.	/	.	.	/
CC(C)(C#N)Cc1cc(CC(C)(C)C#N)cc(C(C)(C)C)c1	22	.	.	.	.	43	RORg counter=.
O=C(NCc1ccc(F)cc1)C1CCCN(c2nc3ccsc3c(=O)s2)C1 (stereo not given)	20	.	.	.	.	.
COc1ccccc1C(=O)COC(=O)Cn1[nH]c(=O)c2ccccc2c1=O	22	.	.	.	.	.

Bioassay records: PubChem, several laboratories
